Measurements reported in paper PMC9119696 (Nature chemical biology, 2021).

How the values were obtained:
Thiol reactivity assay = assay type: physicochemical; conditions: compared with 2; reactivity varied by an order of magnitude
GST-Pin1 = GST-Pin1 (Homo sapiens, UniProt Q13526); experiment: Competitive fluorescence polarization; assay type: binding
How it was run: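 GST-Pin1 (250 nM) preincubated 14 h at 4 °C with compound and 5 nM N-terminal fluorescein-labelled peptide probe (Bth-D-pThr-Pip-Nal). Buffer: 10 mM HEPES, 10 mM NaCl, 1% glycerol pH 7.4, 10 µg ml-1 BSA, 0.01% Tween-20, 1 mM DTT. Ki calculated from probe concentration, 85% probe bound and Pin1 concentration. Kinact from dose- and time-dependent runs. n = 3 samples ± s.e.m.; 2 experiments.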

[1] = Hepatic microsome stability; assay type: in vitro ADME, mouse; conditions: 1 μM, 1 mg ml^−1 microsomes, NADPH
How it was run: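 Test compound (1 µM) incubated with hepatic microsomes (1 mg ml-1) in 100 mM KPi, pH 7.4. Reaction started by adding 1 mM NADPH.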

[2] = Mouse pharmacokinetic profiling; assay type: in vivo; conditions: oral 10 mg kg^–1, three mice
[3] = Acute toxicity model in mice; assay type: in vivo; conditions: daily 10, 20 or 40 mg kg^–1 IP for 2 weeks
How it was run: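 Mice, 3 per arm, 14 days: vehicle; 10 mg kg-1 once daily; 20 mg kg-1 every other day; 40 mg kg-1 once daily; 40 mg kg-1 every other day. Given by IP injection in 5% N-methylpyrrolidone, 5% solutol, 20% DMSO. Adverse effects and weight recorded; postmortem examination.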

Pin1 = experiment: In vivo Pin1 engagement, spleen competition pulldown; set-up: species or system mice; conditions: 20 mg kg^–1 oral gavage, three doses over 2 days
How it was run: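 Mice dosed by oral gavage with vehicle or 10 or 20 mg kg-1, three doses over two consecutive days. Spleens harvested 4 h after the last dose, ground and lysed in HEPES pH 7.4/NaCl/glycerol/TCEP/NP-40 buffer with protease inhibitors. Lysate clarified and normalized by BCA to 2.5 µg µl-1. Competition pulldown run with a desthiobiotin-tagged probe analogue.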

Pin1 Cys113 = experiment: rdTOP-ABPP chemoproteomic cysteine profiling; assay type: cell-based; conditions: MDA-MB-231 cells, 5 μM, 2 h
How it was run: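 MDA-MB-231 cells at 70% confluence treated 2 h with DMSO or 5 µM compound in serum-free medium. Lysed by sonication in PBS/0.1% Triton X-100; spun 100,000g, 30 min. Proteome (2 mg ml-1) labelled with 100 µM iodoacetamide-alkyne, 1 h RT. Clicked 1 h to biotin-acid-N3 (CuSO4/TBTA/TCEP). LC-MS/MS with cysteine modification +322.23688 Da; light/heavy ratios quantified.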

[4] = test system: IRAK1 Thr209 phosphorylation; experiment: IRAK1 Thr209 phosphorylation immunoblot; assay type: cell-based; conditions: HeLa, 24 h post-IR
[5] = test system: germinal center (GC) B cells; experiment: In vivo germinal center B cell evaluation; set-up: species or system mice; conditions: IP 40 mg kg^−1 on days 7 and 9 after NP-OVA immunization, day 11
How it was run: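 WT mice immunised with NP-OVA and killed on day 11. Lymph node cells Fc-blocked with anti-CD16/32 (2 µg ml-1, 5–10 min), then stained 20–40 min with B220, FAS and CD38 antibodies. Germinal centre B cells gated as live/single B220+ CD38lo FAShi by flow cytometry. Two-tailed Student's t test.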

[6] = test system: 275 human cancer cell lines; experiment: PRISM cancer cell viability screening; assay type: cell-based; conditions: 5-day treatment, 275 cell lines
How it was run: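 Pooled, 24-nucleotide-barcoded cancer cell lines (275 in total) exposed to test compound for 5 days. Eight-point curve in fourfold dilutions from a top concentration of 20 µM.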

PATU-8988T Pin1 KO cells = experiment: 2D growth over time viability; assay type: cell-based; conditions: 1 μM, up to 8 days
How it was run: (§1)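 Cells seeded at 500 per well (PATU-8988T: 100 per well) and dosed with test compound or DMSO the next day. Kept at 37 °C, 5% CO2, with medium and compound renewed every 48 h. One plate per time point (days 0, 2, 4, 6, 8); the day 0 plate was read before dosing. Viability measured by CellTiter-Glo luminescence.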

MDA-MB-468 = experiment: 2D growth over time viability; assay type: cell-based; conditions: up to 8 days, 2.5 μM
How it was run: as §1

Kuramochi = experiment: 2D growth over time viability; assay type: cell-based; conditions: up to 8 days
How it was run: as §1

NGP = experiment: 2D growth over time viability; assay type: cell-based; conditions: 2.5 μM after 8 days
How it was run: as §1

PATU-8988T WT Pin1 cells = experiment: 3D Matrigel dome antiproliferative assay; assay type: cell-based; conditions: 1 μM, 9-day treatment
How it was run: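 1,000 cells per Matrigel dome, one dome per well, left 15 min at 37 °C to solidify. Medium with test compound renewed every 3 days. After 9 days, 3D CellTiter-Glo was added and the plate shaken 1 h at room temperature before reading luminescence. n = 9 biological replicates per condition.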

PATU-8988T cells = experiment: Apoptosis analysis; assay type: cell-based
How it was run: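 PATU-8988T cells treated in triplicate for 6 days with DMSO (0.1%), test compound (1.0 or 2.5 µM) or a non-covalent analogue (2.5 µM), with medium replaced on day 3. Staurosporine (1 µM, 4 h) served as positive control. Cleaved caspase 3 and Pin1 assessed by Western blot. AnnexinV-FITC/7-AAD FACS scored live, early and late apoptotic cells; mean with SD, n=3.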

Mino B cells = experiment: RNA-seq differential expression; assay type: cell-based, human; conditions: 1 μM, 6 h
How it was run: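 Mino cells grown in RPMI 1640 with 15% FBS and 1% penicillin/streptomycin at 37 °C, 5% CO2 in a humidified incubator.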

[7] = test system: Tg(dβh:MYCN;dβh:EGFP) zebrafish; experiment: Zebrafish MYCN neuroblastoma initiation model; assay type: in vivo; conditions: 25–100 μM in water
How it was run: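 Three-day-old embryos placed five per well and exposed to DMSO or test compound in egg water. Live fish imaged for bright-field and EGFP fluorescence under identical conditions. EGFP-positive tissue area quantified from the images.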

[8] = dose- and time-dependent FP assay

Chain of GST-Pin1 (Q13526 whole entry): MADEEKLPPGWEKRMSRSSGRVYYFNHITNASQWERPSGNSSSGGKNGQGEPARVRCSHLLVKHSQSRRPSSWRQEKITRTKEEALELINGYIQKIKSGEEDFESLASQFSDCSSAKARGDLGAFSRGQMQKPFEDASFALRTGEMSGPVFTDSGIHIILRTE

CC(C)(C)CN(C(=O)CCl)C1CCS(=O)(=O)C1 (stereo not shown) [Sulfopin]
thiol reactivity (Thiol reactivity assay): dramatically less reactive
Kinact (GST-Pin1; [8]): 0.03 min⁻¹
second-order rate constant (Kinact/Ki) (GST-Pin1; [8]): 84 M⁻¹ s⁻¹
Ki (GST-Pin1; read-out: apparent Ki (FP assay), after 14 h incubation): 17 nM
half-life in mouse hepatic microsomes [1]: 41 min
oral bioavailability (F%) [2]: 30%
Cmax ([2]; read-out: average cmax (peak concentration)): 11.5 µM
adverse effects, weight loss [3]: No adverse effects or weight loss were recorded
in vivo Pin1 engagement in spleen (Pin1): Effective Pin1 engagement was observed in three out of three mice
competition ratio R, Pin1 Cys113 (Pin1 Cys113): 15
competition ratio R, all other identified cysteines (Pin1 Cys113; 2,134 peptides): < 2.5
concentration decreasing IRAK1 Thr209 phosphorylation [4]: ≤ 100 nM
proportion of GC B cells compared to vehicle [5]: 1.34 fold
antiproliferative activity (PRISM) [6]: limited to no antiproliferative activity
number of cell lines with EC50 <3 μM [6]: nine
effect on cellular viability (PATU-8988T Pin1 KO cells): no significant effect on viability
antiproliferative effect (growth over time) (MDA-MB-468): most pronounced sensitivity
antiproliferative effect (growth over time) (Kuramochi): only slight effects
antiproliferative effect (growth over time) (NGP): significant viability effects
antiproliferative activity in 3D Matrigel domes (PATU-8988T WT Pin1 cells): modest antiproliferative activity
Pin1 protein levels (PATU-8988T cells; 5 or 6 days, 1 μM, 2.5 μM, Western blot): Pin1 levels were not changed
induction of apoptosis (PATU-8988T cells; treatments of up to 6 days, 1 and 2.5 μM): does not induce apoptosis
number of genes significantly downregulated (Mino B cells): 206
neuroblastoma-initiating hyperplasia [7]: significantly suppressed
toxicity in zebrafish embryos [7]: no evidence of toxicity was observed
